PolyA inh – inhibitors of polyadenylation in S. cerevisiae; S. cerevisiae SKY197-pL101 polyadenylation reporter, beta-gal luminescence; efflux-impaired pdr1/pdr3 knockout yeast; score 100 = 6 SD above DMSO; activity score, % at 12 µM; 0.02% of 300,000 active; AID 1875;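 active means lowest replicate activity score at least 50, where 100 means six control SD above control mean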;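 further: yeast exposed to compound for 9 h at 30 °C; higher score means more reporter readthrough which indicates perturbed polyadenylation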
STK33 inh – inhibitors of human STK33 kinase; inhibition, % at 10 µM; Q9BYT3; AID 2661; 0.073% of 320,000 active; purified STK33, MBP phosphorylation, ADP-Glo luminescence;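 active means inhibition at or above 25%, using the most active replicate where run in duplicate; inactive means inhibition below 25%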
GSK3 alpha inh – inhibitors of human GSK-3 alpha kinase | P49840 | ADP-Glo luminescence, 60 min | inhibition, % at 10 µM | 0.1% of 320,000 active | AID 2650;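 active means more than half of replicates show inhibition above 20%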;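 further: GST-tagged GSK-3 alpha with peptide substrate and 25 µM ATP; 0% = DMSO neutral wells and 100% = GW8510 positive control wells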
Target sequence (P49840 whole entry, looked up): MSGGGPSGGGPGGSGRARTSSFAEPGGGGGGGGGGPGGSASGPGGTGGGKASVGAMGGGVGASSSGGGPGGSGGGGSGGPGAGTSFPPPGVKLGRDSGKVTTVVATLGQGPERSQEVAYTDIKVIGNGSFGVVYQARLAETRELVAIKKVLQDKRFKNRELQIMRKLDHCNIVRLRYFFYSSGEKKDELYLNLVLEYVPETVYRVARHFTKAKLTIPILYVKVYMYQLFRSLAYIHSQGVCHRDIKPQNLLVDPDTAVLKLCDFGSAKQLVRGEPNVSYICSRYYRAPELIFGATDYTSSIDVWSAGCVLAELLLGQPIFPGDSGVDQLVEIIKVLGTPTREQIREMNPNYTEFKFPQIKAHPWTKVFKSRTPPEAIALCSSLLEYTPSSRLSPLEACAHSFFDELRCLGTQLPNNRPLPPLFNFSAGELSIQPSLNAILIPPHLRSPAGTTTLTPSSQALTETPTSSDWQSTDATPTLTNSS
GSK3B inh – inhibitors of human GSK3beta kinase. GST-GSK3beta kinase, ADP-Glo luminescence, 60 min; hits give low values. P49841. 0.038% of 300,000 active. activity score (negative = inhibition), % at 10 µM;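 active means more than half of replicate wells score below -50%, meaning over 50% inhibition versus plate controls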;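 further: 0% = median DMSO wells and -100% = median GW8510 positive control wells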
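Test system: GST-fused GSK3beta enzyme, cell-free | Quantity: 1.6 ng GST-GSK3beta enzyme per well | Reagent: 25 µM ATP with peptide substrate | Schedule: 60 min enzyme reaction, room temperature | Signal: Luminescent ADP-Glo measurement of ADP formed | Read-out basis: Score relative to plate controls | Control set: DMSO and 20 µM GW8510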
Efflux pump mplx – antifungal efflux pump inhibition, Nile Red retention; 0.44% of 330,000 active; AID 485275; inhibition, % at 10 µM; S. cerevisiae Candida pump triplex;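 active means plate passing quality check with inhibition over a set limit, or well fluorescence over plate mean plus 4 SD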;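 further: Nile Red retained in pooled yeast measured as flow cytometry median fluorescence; 0% = buffer negative control and 100% = Enniatin B positive control; higher means more Nile Red kept so more efflux inhibition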
Yeast cmpd fluor – flagged as fluorescent in efflux inhibitor counter-screen; shares compounds with Efflux pump mplx; AID 588517; 4% of 1,700 active; S. cerevisiae AD/pABC3, compound fluorescence, flow cytometry; fluorescence ratio to DMSO, % at 10 µM;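 active means fluorescence ratio to DMSO above its plate's cutoff, the plate mean ratio plus 5 SD, cut at about 210% in these data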;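 further: unstained yeast with no Nile Red so the signal is compound autofluorescence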
Mdr1 pump inh – inhibitors of Candida albicans Mdr1 efflux pump; shares compounds with Efflux pump mplx; 1% of 1,700 active; S. cerevisiae AD/CaMDR1, Nile Red efflux, flow cytometry; inhibition, % at 10 µM; in the data active means inhibition above about 26%;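 further: 0% = DMSO vehicle and 100% = reference inhibitor; higher means more Nile Red retained so more efflux inhibition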
CaCdr2 efflux inh – blocks the Candida albicans Cdr2 efflux pump in yeast; shares compounds with Efflux pump mplx; S. cerevisiae AD/CaCDR2, Nile Red retention, flow cytometry; Nile Red retention ratio vs DMSO, % at 10 µM; 4% of 1,700 active; AID 588520; in the data active means Nile Red retention ratio vs DMSO above about 190%;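 further: higher ratio means more blocking of Cdr2 efflux of the dye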
CaCdr1 efflux inh – blocks the Candida albicans Cdr1 efflux pump in yeast; shares compounds with Efflux pump mplx; S. cerevisiae AD/CaCDR1, Nile Red efflux, flow cytometry; inhibition, % at 10 µM; 1% of 1,700 active;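 active means inhibition above the screen-wide mean plus twice its standard deviation, cut at about 32% in these data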
Numbers without * were called inactive; / = not tested or not shown. Rows were chosen to be rich in hits. Some 0.6% of all compounds tested hit in one or more screens of this group.

SMILES | PolyA inh | STK33 inh | GSK3 alpha inh | GSK3B inh | Efflux pump mplx | Yeast cmpd fluor | Mdr1 pump inh | CaCdr2 efflux inh | CaCdr1 efflux inh
Nc1nc(NCC2CCCO2)nc(Nc2ccccc2)c1[N+](=O)[O-] (stereo not drawn) | -12 | 0 | 10 | 2 | 0 | / | / | / | /
COc1ccc(C[C@H](N)C(=O)N[C@H]2[C@@H](O)[C@H](n3cnc4c(N(C)C)ncnc43)O[C@@H]2CO)cc1 | / | 1 | -3 | / | 0 | / | / | / | /
O=C(c1ccoc1)N1CCC2(CC1)Oc1ccc(F)cc1C(=O)C21CC(c2ccccc2)=NO1 (stereo not drawn) | 8 | 0 | 4 | -2 | 67* | 92 | 95* | 116 | 43*
NS(=O)(=O)c1ccc(CCNC(=O)c2cc(-c3ccccc3)nc3ccccc23)cc1 | -8 | -1 | 1 | -3 | 21* | 108 | 0 | 94 | 0
Cc1c(C#N)c(O)[nH]c(=O)c1N=Nc1ccc(Cl)c(C(=O)O)c1 | 0 | -2 | 34 | 3 | 0 | / | / | / | /
CC(C)C(=O)N1CCC2(CC1)Oc1ccc(F)cc1C(=O)C21CC(c2ccc(Cl)cc2)=NO1 (stereo not drawn) | 11 | 0 | 0 | 0 | 36* | 99 | 2 | 114 | 0
CC(C)C(C(=O)O)N1C(=O)/C(=C/C=C/c2ccco2)SC1=S (stereo not drawn) | 26 | 11 | 2 | 1 | 1.2* | 135 | 0 | 161 | 0
COC(=O)c1sc(NC(=O)CSc2nnc(Cn3nnc4ccccc43)n2C)nc1C | 11 | -2 | 0 | -1 | 14* | 105 | 0 | 94 | 0
Cc1c(F)cccc1NS(=O)(=O)c1ccc2c(c1)c(C)cc(=O)n2C | -24 | 1 | 9 | 0 | 0 | / | / | / | /
CS(=O)(=O)c1[nH]nc(-c2ccccc2Cl)c1C#N | 7 | -1 | -1 | 3 | 0 | / | / | / | /
Cc1ccc(CSc2nc3ccncc3n2CC(=O)Nc2cc(C)cc(C)c2)cc1 | 2 | -1 | -4 | 3 | 0 | / | / | / | /
CCOc1ncccc1C(=O)OCc1ccc(C(=O)OC)cc1 | -12 | -1 | 2 | 4 | 1.4* | 118 | 0 | 123 | 0
O=c1c(-c2ccccc2)c[nH]n1-c1cccc([N+](=O)[O-])c1 | 8 | 0 | -1 | 1 | 1.0* | 99 | 0 | 104 | 0
CCOc1cc(-c2cc(-c3ccc(C)cc3)nc(N)c2C#N)ccc1O | -21 | 2 | 4 | 4 | 0 | / | / | / | /
COc1cc2c(=O)n(Cc3ccco3)c(=O)n(CC(=O)c3cccc(Br)c3)c2cc1OC | 17 | -2 | 1 | 0 | 1.0* | 87 | 0 | 105 | 0
O=C(COC(=O)c1ccc(Br)cc1)NCCN1C(=O)CSC1=O | 6 | 0 | -1 | -2 | 0 | 112 | 0 | 99 | 0
C=C[C@](C)(CC[C@@]1(C)C(C)CC(OC2OC(C)C(OC3OC(COC(C)=O)C(O)C(O)C3O)C(O)C2O)[C@@]2(C)C(C)=CCCC12)OC1OC(C)C(O[C@@H]2O[C@@H](C)C(O)C(O)[C@H]2O)C(O)C1O (stereo partly drawn) | / | 2 | -2 | / | 1.4* | 113 | 0 | 129 | 0
O=C1NC(=S)S/C1=C\c1ccc(SCc2ccco2)o1 | / | 17 | 11 | / | 4.7* | 125 | 0 | 157 | 0
Cn1c(SCC(=O)N/N=C/c2ccc([N+](=O)[O-])s2)nnc1-c1ccc(Cl)cc1 | -80 | 1 | 3 | -3 | 16* | 111 | 0 | 127 | 0
CCN(CC)S(=O)(=O)c1ccc(C(=O)OCC(=O)NCCN2C(=O)CSC2=O)cc1 | 1 | -2 | 0 | 1 | 0 | 109 | 0 | 112 | 0
COC(=O)C1=C(C)Nc2sc(C(N)=O)c(N)c2C1c1ccncc1 (stereo not drawn) | -13 | 0 | 17 | 2 | 0 | / | / | / | /
O=C(CSc1nnc(Cc2cccs2)n1Cc1ccco1)Nc1ccc(Cl)cc1Cl | 0 | 0 | 0 | 2 | 0 | 101 | 0 | 100 | 0
COc1cc(C=C(c2nc3ccccc3s2)c2nc3ccccc3s2)ccc1O | -25 | -2 | -2 | 0 | 0 | / | / | / | /
O=[N+]([O-])c1ccc(Cl)c(S(=O)(=O)Nc2ccc(-c3ccc(N4CCOCC4)nn3)cc2)c1 | 18 | / | / | 4 | 0 | / | / | / | /
Cc1cc(C)c(NC(=O)Cn2c(=O)n(Cc3ccco3)c(=O)c3ccccc32)c(C)c1 | 10 | -2 | 1 | 4 | 1.1* | 100 | 0 | 97 | 0
SMILES | PolyA inh | STK33 inh | GSK3 alpha inh | GSK3B inh | Efflux pump mplx | Yeast cmpd fluor | Mdr1 pump inh | CaCdr2 efflux inh | CaCdr1 efflux inh
CCOC(=O)c1nn(-c2ccc(C)cc2)c(C)c1C(C)=O | -8 | -2 | -2 | -4 | 0 | / | / | / | /
CCCOP(=O)(c1ccc(N(C)C)cc1)C(Nc1ccccc1)c1ccc(N(C)C)cc1 (stereo not drawn) | 7 | 0 | 2 | 0 | 2.6* | 112 | 0 | 121 | 0
COc1ccc(N2C(=O)CC(N3CCN(c4ccc(C(=O)c5cccnc5)cc4)CC3)C2=O)cc1 (stereo not drawn) | -10 | 0 | 0 | 8 | 9.8* | 96 | 0 | 96 | 0
CCOC(=O)c1oc2c(c1C)C(=O)CCC2 | 13 | -1 | -1 | 3 | 6.7* | 97 | 0 | 85 | 0
O=P(COc1ccccc1)(c1ccccc1)c1ccccc1 | -6 | 9 | 6 | 3 | 0 | / | / | / | /
Cc1ccnc(N2C(=O)c3cccc4c([N+](=O)[O-])ccc(c34)C2=O)c1 | -52 | -1 | 3 | 0 | 0.9* | 216 | 1 | 129 | 1
COc1ccc2c(c1)OC[C@H]1[C@H]2N2C(=O)c3ccc(C)cc3NC(=O)[C@@]2(C)[C@H]1c1ccccc1 | / | 0 | 0 | / | 34* | 104 | 0 | 106 | 0
Cc1cc(C)cc(C(=O)NC(=S)Nc2ccc(Cc3ccncc3)cc2)c1 | -20 | -1 | 5 | 0 | 0 | / | / | / | /
CN(C)CCN(C(=O)c1ccc(S(=O)(=O)N2CCc3ccccc32)cc1)c1nc2ccc(F)cc2s1 | 9 | -1 | 0 | -1 | 0.4* | 110 | 0 | 108 | 0
COc1cc(C(=O)NC2CCCc3c2cnn3-c2ccccc2F)cc(OC)c1OC (stereo not drawn) | 1 | 1 | -1 | 0 | 0 | / | / | / | /
O=C(NCCCN1CCCC1=O)c1cccnc1 | 10 | 0 | -2 | 3 | 5.9* | 95 | 0 | 91 | 0
